Experiment [1] has as its target T1, R47E PTP1B (Homo sapiens, UniProt P18031, R47E).
T1 sequence (P18031 1-321 R47E): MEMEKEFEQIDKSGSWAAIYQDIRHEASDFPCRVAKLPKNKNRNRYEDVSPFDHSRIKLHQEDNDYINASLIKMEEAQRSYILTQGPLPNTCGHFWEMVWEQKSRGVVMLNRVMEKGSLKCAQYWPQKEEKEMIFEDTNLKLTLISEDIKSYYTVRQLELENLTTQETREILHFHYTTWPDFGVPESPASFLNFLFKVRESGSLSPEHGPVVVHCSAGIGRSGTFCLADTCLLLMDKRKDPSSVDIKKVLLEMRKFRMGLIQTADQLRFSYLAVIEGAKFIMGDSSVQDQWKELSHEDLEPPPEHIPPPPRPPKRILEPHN
Briefly: PTP assay, R47E PTP1B. In kind it is biochemical. Summed up:
(§1)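 E. coli-expressed catalytic domains were used: wild-type, R24M or R47E PTP1B (aa 1–321), and SHP-1 (aa 205–595). Reactions started with PTP (0.5–20000 nM final) and dephosphorylation was monitored continuously at 282 nm. kcat, KM and kcat/KM came from initial-rate fits (Michaelis–Menten, or V = kcat[E][S]/KM when KM >> [S]) or from fits of progress curves.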

Experiment [2] addresses SHP-1 (Homo sapiens, UniProt P29350). The following applies: catalytic domain; cited from earlier work.
The target of experiment [3] is T2, SHP-2 (Homo sapiens, UniProt Q06124).
T2 sequence (Q06124 199-593): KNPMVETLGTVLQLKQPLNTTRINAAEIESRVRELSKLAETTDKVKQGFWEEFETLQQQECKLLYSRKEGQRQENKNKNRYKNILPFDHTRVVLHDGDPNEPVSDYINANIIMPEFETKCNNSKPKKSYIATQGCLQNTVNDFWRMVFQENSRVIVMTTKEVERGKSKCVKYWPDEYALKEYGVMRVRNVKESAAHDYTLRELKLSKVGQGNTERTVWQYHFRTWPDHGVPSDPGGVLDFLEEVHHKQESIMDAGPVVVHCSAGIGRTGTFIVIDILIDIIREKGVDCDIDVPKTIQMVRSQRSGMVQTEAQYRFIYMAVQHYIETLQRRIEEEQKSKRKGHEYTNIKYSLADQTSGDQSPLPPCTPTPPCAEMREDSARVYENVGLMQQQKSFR
The following applies: catalytic domain; cited from earlier work.

The target of experiment [4] is T3, R24M PTP1B (Homo sapiens, UniProt P18031, R24M).
T3 sequence (P18031 1-321 R24M): T1 sequence (P18031 1-321 R47E) with R24M, E47R
Briefly: PTP assay, R24M PTP1B. In kind it is biochemical. A digest of the protocol:
as §1

Residue numbers refer to the chain shown, from its start. Several values for one entry are separate records, joined by “and”; a condition that tells them apart may be missing. Equal values may be shown once.

Sequence of SHP-1 (P29350 205-595): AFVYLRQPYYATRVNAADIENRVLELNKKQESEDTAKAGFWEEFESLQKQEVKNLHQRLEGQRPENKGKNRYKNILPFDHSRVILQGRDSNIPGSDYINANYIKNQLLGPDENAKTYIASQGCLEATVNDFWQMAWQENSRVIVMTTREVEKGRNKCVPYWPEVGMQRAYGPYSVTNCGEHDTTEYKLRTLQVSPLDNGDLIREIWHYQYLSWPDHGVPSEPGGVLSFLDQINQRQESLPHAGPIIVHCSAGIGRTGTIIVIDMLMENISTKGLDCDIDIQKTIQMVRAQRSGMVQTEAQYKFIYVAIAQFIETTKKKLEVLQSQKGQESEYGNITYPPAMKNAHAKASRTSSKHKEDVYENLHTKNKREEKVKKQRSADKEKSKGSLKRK

What is called Km is the substrate concentration at which the rate is half of its maximum. The kcat is the number of substrate molecules converted per active site and unit of time at saturation. On to Ac-SASASpYSASA-NH2, for which, in experiment [1] (R47E PTP1B aa 1–321, pH 7.4), the Km amounted to 12 ± 1 µM, the catalytic constant (kcat) stood at 35 ± 1 s⁻¹ and the “kcat/KM x 10^7” value is 0.29 x 10^7 M^−1 s^−1. For the same substance, the WT/R47E in experiment [1] (ratio of kcat/KM, WT over R47E PTP1B (fold decrease by the mutation)) worked out at 0.79. Also, in experiment [2], the Michaelis-Menten constant (Km) was 1990 µM and 2000 µM; the kcat is 26 ± 4 s^−1 and 26 ± 4 ^c s^−1; the “kcat/KM x10^6” value is 0.013 x10^6 M^−1 s^−1. Besides, in experiment [3], the Km was 2300 ± 400 µM; the kcat is 42 ± 5 s^−1 and 42 ± 5 ^c s^−1; the “kcat/KM x10^6” value is 0.018 x10^6 M^−1 s^−1 and 0.018 ^c x10^6 M^−1 s^−1. Also, in experiment [4] (R24M PTP1B aa 1–321, pH 7.4), the Km came out at 14 ± 0.6 µM, the kcat worked out at 42 ± 2 s⁻¹ and the “kcat/KM x 10^7” value is recorded as 0.30 x 10^7 M^−1 s^−1. In experiment [4] (ratio of kcat/KM, WT over R24M PTP1B (fold reduction by the mutation)), the WT/R24M worked out at 0.77.
